Each block holds one compound with its values, some of them ahead of it. Activity calls are given as the source filed them. The rule behind the calls is not given here.
Experiments:
[1] = molecular target: T1, Protein cereblon/Maternal embryonic leucine zipper kinase (Homo sapiens, UniProt Q14680+Q96SW2); assay: PROTAC activity at CRBN/MELK in human Ramos cells assessed as induction of MELK degradation by immunoblot analysis; type: cell-based
How it was run: (§1)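 Ramos cells in 12-well plates (1 mL medium) treated with compound at various concentrations. Lysed in 2X SDS sample buffer and boiled 15 min. Proteins resolved on 10% SDS-PAGE and transferred to PVDF. Probed with MELK, mTOR or p-mTOR antibodies, with β-actin/β-tubulin as loading controls. ECL detection, band densitometry, DC50 from nonlinear regression.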
Target sequence in this assay (Q14680 whole entry): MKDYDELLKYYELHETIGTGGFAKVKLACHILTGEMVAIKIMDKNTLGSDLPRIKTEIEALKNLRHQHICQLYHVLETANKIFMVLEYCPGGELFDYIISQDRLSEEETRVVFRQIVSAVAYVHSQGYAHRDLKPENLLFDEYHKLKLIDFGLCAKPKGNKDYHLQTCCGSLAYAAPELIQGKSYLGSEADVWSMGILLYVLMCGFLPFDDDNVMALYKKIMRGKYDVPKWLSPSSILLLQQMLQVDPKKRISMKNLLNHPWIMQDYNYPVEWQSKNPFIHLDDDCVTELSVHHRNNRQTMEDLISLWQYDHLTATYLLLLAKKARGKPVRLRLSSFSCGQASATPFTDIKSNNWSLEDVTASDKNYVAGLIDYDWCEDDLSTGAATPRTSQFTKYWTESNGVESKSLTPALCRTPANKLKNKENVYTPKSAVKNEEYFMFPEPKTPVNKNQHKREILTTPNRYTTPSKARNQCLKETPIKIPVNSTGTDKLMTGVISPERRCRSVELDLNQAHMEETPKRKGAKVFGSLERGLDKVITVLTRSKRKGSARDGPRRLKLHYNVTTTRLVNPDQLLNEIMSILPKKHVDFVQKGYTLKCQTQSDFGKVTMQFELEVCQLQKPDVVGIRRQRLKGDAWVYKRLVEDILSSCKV
Target sequence in this assay (Q96SW2 whole entry): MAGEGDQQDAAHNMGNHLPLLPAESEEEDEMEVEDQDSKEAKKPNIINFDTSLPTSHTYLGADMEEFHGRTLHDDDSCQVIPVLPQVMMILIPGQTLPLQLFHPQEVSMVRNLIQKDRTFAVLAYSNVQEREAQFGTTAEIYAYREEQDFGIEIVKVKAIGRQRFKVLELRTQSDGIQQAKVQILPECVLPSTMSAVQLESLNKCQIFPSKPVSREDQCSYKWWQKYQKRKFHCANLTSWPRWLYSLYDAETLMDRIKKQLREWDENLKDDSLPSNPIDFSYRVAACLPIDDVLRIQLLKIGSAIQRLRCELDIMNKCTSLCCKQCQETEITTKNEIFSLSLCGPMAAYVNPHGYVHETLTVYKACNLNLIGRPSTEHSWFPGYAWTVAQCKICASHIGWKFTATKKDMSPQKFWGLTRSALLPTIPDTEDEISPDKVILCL

[2] = molecular target: T1, Protein cereblon/Maternal embryonic leucine zipper kinase; assay: PROTAC activity at CRBN/MELK in human Ramos cells assessed as residual activity at 5 uM measured after 48 hrs by immunoblot analysis relative to control; type: cell-based
Target sequence in this assay (Q14680 whole entry, looked up): as the sequence (Q14680 whole entry) above
Target sequence in this assay (Q96SW2 whole entry, looked up): as the sequence (Q96SW2 whole entry) above

MDA-MB-231 = assay: Cytotoxicity against human MDA-MB-231 cells assessed as inhibition of cell growth measured after 72 to 96 hrs by CCK-8 method; type: functional; settings: time 72-96 hrs
How it was run: (§2)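 MDA-MB-231 grown in DMEM with 10% FBS, 1% pen-strep, 1% NEAA and 50 μM 2-mercaptoethanol at 37°C, 5% CO₂. Plated at 3000 cells/well with compound diluted in medium from DMSO stock. Incubated 72–96 h, then CCK-8 added for 4 h. Absorbance read at 450 nm, normalized to DMSO-treated cells. EC50 from nonlinear regression.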

[3] = Selectivity ratio of CC50 for human MDA-MB-231 cells to IC50 for human Ramos cells
Ramos [4] = assay: Cytotoxicity against human Ramos cells assessed as inhibition of cell growth measured after 72 to 96 hrs by CCK-8 method; type: functional, cell-based
How it was run: as §2, with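 “Ramos” for “MDA-MB-231”, “RPMI 1640” for “DMEM”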

Ramos [5] = assay: Induction of apoptosis in human Ramos cells assessed as necrotic cells at 20 uM measured after 24 hrs by Annexin V-FITC and propidium iodide staining based flow cytometry analysis (reference value: 0.34%); type: functional
How it was run: (§3)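 Ramos cells, 1×10^6 per well in 6-well plates, treated with compound or DMSO for 24 h. Washed in cold PBS, resuspended in Annexin V binding buffer, stained with Annexin V-FITC and propidium iodide. Populations quantified by flow cytometry.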

HUVEC = assay: Cytotoxicity against human HUVEC cells at 4 uM measured after 24 hrs by tube formation assay; type: toxicity, cell-based
How it was run: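 HUVEC, 3×10^4 cells/well, seeded on Matrigel-coated wells (Matrigel set 4 h at 37°C) in medium containing compound. Tubes imaged by optical microscopy and quantified by image analysis. Three independent experiments.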

[6] = molecular target: T1, Protein cereblon/Maternal embryonic leucine zipper kinase; assay: PROTAC activity at CRBN/MELK in human Ramos cells assessed as induction of MELK degradation by immunoblot analysis relative to control; type: cell-based; how it was run: as §1
Target sequence in this assay (Q14680 whole entry, looked up): as the sequence (Q14680 whole entry) above
Target sequence in this assay (Q96SW2 whole entry, looked up): as the sequence (Q96SW2 whole entry) above

Ramos [7] = assay: Induction of apoptosis in human Ramos cells assessed as early apoptotic cells at 20 uM measured after 24 hrs by Annexin V-FITC and propidium iodide staining based flow cytometry analysis (reference value: 9.69%); type: functional; how it was run: as §3
[8] = molecular target: T1, Protein cereblon/Maternal embryonic leucine zipper kinase; assay: PROTAC activity at CRBN/MELK in human Ramos cells assessed as inhibition of mTOR phosphorylation measured after 24 hrs Western blot analysis; type: cell-based; how it was run: as §1
Target sequence in this assay (Q14680 whole entry): as the sequence (Q14680 whole entry) above
Target sequence in this assay (Q96SW2 whole entry): as the sequence (Q96SW2 whole entry) above

Ramos [9] = assay: Induction of apoptosis in human Ramos cells at 20 uM measured after 24 hrs by calcein-AM/propidium iodide staining based fluorescence microscopic analysis; type: functional, cell-based
How it was run: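 Ramos cells, 2×10^5 per well in 12-well plates, exposed to compound or DMSO for 24 h. Washed in cold PBS, then stained with calcein-AM/propidium iodide working solution for 30 min at 37°C in the dark. Examined by fluorescence microscopy.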

Ramos [10] = assay: Upregulation of MELK mRNA level in human Ramos cells at 20 uM incubated for 24 hrs by qPCR analysis; type: functional, cell-based
How it was run: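 Ramos cells in 6-well plates exposed to 20 μM compound or DMSO for 24 h. MELK mRNA measured by qPCR with MELK-specific primers. Relative expression by the 2^-ΔΔCt method, normalized to 18S mRNA (actin also stated as internal control). Run in triplicate.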

[11] = molecular target: T1, Protein cereblon/Maternal embryonic leucine zipper kinase; assay: PROTAC activity at CRBN/MELK in human Ramos cells assessed as degradation of MELK at 20 uM pretreated with MLN4924 followed by compound addition and measured after 24 hrs by immunoblot analysis; type: cell-based
Target sequence in this assay (Q14680 whole entry, looked up): as the sequence (Q14680 whole entry) above
Target sequence in this assay (Q96SW2 whole entry, looked up): as the sequence (Q96SW2 whole entry) above

Ramos [12] = assay: Induction of apoptosis in human Ramos cells assessed as late apoptotic cells at 20 uM measured after 24 hrs by Annexin V-FITC and propidium iodide staining based flow cytometry analysis (reference value: 5.05%); type: functional; how it was run: as §3
DOHH-2 = assay: Upregulation of MELK mRNA level in human DOHH-2 cells at 20 uM incubated for 24 hrs by qPCR analysis; type: functional, cell-based
[13] = molecular target: T1, Protein cereblon/Maternal embryonic leucine zipper kinase; assay: PROTAC activity at CRBN/MELK in human Ramos cells assessed as inhibition of mTOR phosphorylation at upto 64 uM measured after 24 hrs Western blot analysis; type: cell-based; how it was run: as §1
Target sequence in this assay (Q14680 whole entry, looked up): as the sequence (Q14680 whole entry) above
Target sequence in this assay (Q96SW2 whole entry, looked up): as the sequence (Q96SW2 whole entry) above

Ramos [14] = assay: Induction of apoptosis in human Ramos cells assessed as viable cells at 20 uM measured after 24 hrs by Annexin V-FITC and propidium iodide staining based flow cytometry analysis (reference value: 84.9%); type: functional; settings: read-out: Activity; how it was run: as §3
Ramos [15] = assay: Induction of cell cycle arrest in human Ramos cells assessed as accumulation of cells at G2/M phase at 10 uM measured after 24 hrs by propidium iodide staining based flow cytometry analysis; type: functional
How it was run: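 Ramos cells exposed to compound or DMSO for 24 h, washed in cold PBS and fixed overnight in 70% ethanol. Stained with propidium iodide for 30 min at 37°C in the dark. Cell-cycle phase distribution determined by flow cytometry.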

[16] = molecular target: T1, Protein cereblon/Maternal embryonic leucine zipper kinase; assay: PROTAC activity at CRBN/MELK in human Ramos cells assessed as degradation of MELK at 20 uM pretreated with MG132 followed by compound addition and measured after 24 hrs by immunoblot analysis; type: cell-based
Target sequence in this assay (Q14680 whole entry, looked up): as the sequence (Q14680 whole entry) above
Target sequence in this assay (Q96SW2 whole entry, looked up): as the sequence (Q96SW2 whole entry) above

[17] = molecular target: T1, Protein cereblon/Maternal embryonic leucine zipper kinase; assay: PROTAC activity at CRBN/MELK in human Ramos cells assessed as degradation of MELK by measuring half life at 20 uM measured for 48 hrs by Western blot analysis; type: cell-based
Target sequence in this assay (Q14680 whole entry, looked up): as the sequence (Q14680 whole entry) above
Target sequence in this assay (Q96SW2 whole entry, looked up): as the sequence (Q96SW2 whole entry) above

DC50 [1]: < 5 µM | Activity [2]: 37.7%
SMILES: CC(C)COc1cnccc1-c1cnn(-c2ccc(N3CCN(Cc4cn(CCCCCCCNc5ccc6c(c5)C(=O)N(C5CCC(=O)NC5=O)C6=O)nn4)CC3)cc2)c1 (centres undefined)

DC50 [1]: < 5 µM | Activity [2]: 49.6%
SMILES: CC(C)COc1cnccc1-c1cnn(-c2ccc(N3CCN(Cc4cn(CCOCCOCCOCCNc5ccc6c(c5)C(=O)N(C5CCC(=O)NC5=O)C6=O)nn4)CC3)cc2)c1 (centres undefined)

SMILES: COc1cc(-c2cn[nH]c2)ccc1C(=O)Nc1ccc2c(c1)CCNCC2
CC50 (MDA-MB-231): 7.9 µM | Ratio CC50/IC50 [3]: 0.9 | IC50 (Ramos [4]): 9.1 µM

Emax [6]: 91.6% | EC50 [8]: 2.3 µM | DC50 [1]: 2.1 µM | Activity [11]: inactive | Activity [13]: Active | Activity [16]: inactive | T1/2 [17]: < 3 h | Activity [2]: 14.3%
SMILES: CC(C)COc1cnccc1-c1cnn(-c2ccc(N3CCN(Cc4cn(CCOCCOCCNc5ccc6c(c5)C(=O)N(C5CCC(=O)NC5=O)C6=O)nn4)CC3)cc2)c1 (centres undefined)
Activity (Ramos [5]): 0.25% | CC50 (MDA-MB-231): 13.8 µM | Activity (HUVEC): Non-Toxic | Activity (Ramos [7]): 42.1% | Ratio CC50/IC50 [3]: 7.6 | Activity (Ramos [9]): Active | Activity (Ramos [10]): Active | EC50 (Ramos [4]): 1.8 µM | Activity (Ramos [12]): 12.8% | Activity (DOHH-2): Active | viability at 20 µM (Ramos [14]): 44.9% | Activity (Ramos [15]): Active

DC50 [1]: < 5 µM | Activity [2]: 42.7%
SMILES: CC(C)COc1cnccc1-c1cnn(-c2ccc(N3CCN(Cc4cn(CCOCCOCCOCCOCCNc5ccc6c(c5)C(=O)N(C5CCC(=O)NC5=O)C6=O)nn4)CC3)cc2)c1 (centres undefined)

SMILES: CN1CCN(c2ccc(-n3cc(-c4ccncc4OCC4CCNCC4)cn3)cc2)CC1
CC50 (MDA-MB-231): 2.3 µM | Ratio CC50/IC50 [3]: 0.7 | IC50 (Ramos [4]): 3.4 µM

DC50 [1]: < 5 µM | Activity [2]: 49.3%
SMILES: CC(C)COc1cnccc1-c1cnn(-c2ccc(N3CCN(Cc4cn(CCOCCNc5ccc6c(c5)C(=O)N(C5CCC(=O)NC5=O)C6=O)nn4)CC3)cc2)c1 (centres undefined)
